Reference: ChEMBL document CHEMBL4373749, “Design and Catalyzed Activation of Tak-242 Prodrugs for Localized Inhibition of TLR4-Induced Inflammation” (ACS Med Chem Lett, 2020)

Key:
Toll-like receptor 4 [1] = biological target: T1, Toll-like receptor 4 (Homo sapiens, UniProt O00206); experiment: Inhibition of human TLR4 expressed in HEK-Blue cells assessed as decrease in LPS-induced TLR4 response incubated for 1 hr followed by LPS stimulation and further incubated for 22 hrs by cell based reporter assay
T1 sequence (O00206 whole entry): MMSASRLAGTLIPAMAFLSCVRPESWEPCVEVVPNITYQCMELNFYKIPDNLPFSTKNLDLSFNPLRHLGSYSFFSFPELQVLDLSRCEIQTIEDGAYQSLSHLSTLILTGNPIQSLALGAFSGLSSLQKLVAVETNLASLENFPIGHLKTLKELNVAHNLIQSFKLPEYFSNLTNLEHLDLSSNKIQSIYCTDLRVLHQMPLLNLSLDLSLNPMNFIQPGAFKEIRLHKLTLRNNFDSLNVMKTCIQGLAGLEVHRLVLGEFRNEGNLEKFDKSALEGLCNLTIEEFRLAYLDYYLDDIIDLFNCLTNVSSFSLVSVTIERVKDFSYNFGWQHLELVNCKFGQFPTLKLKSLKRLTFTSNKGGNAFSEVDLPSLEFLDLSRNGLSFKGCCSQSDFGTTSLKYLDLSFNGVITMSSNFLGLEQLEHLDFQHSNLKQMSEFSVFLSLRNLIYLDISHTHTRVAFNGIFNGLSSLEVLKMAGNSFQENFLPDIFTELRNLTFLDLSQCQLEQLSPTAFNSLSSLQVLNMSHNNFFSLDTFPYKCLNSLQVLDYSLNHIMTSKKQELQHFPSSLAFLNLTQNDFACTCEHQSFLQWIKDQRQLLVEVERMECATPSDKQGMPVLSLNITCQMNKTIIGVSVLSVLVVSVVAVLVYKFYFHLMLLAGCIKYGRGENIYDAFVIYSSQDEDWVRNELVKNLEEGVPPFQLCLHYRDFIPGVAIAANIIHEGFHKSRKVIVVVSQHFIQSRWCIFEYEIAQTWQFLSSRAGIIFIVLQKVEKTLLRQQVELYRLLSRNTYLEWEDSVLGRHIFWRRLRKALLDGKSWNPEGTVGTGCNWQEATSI

Toll-like receptor 4 [2] = biological target: T1, Toll-like receptor 4; experiment: Inhibition of human TLR4 expressed in HEK-Blue cells assessed as decrease in LPS-induced TLR4 response at 15 uM incubated for 1 hr followed by LPS stimulation and further incubated for 22 hrs by cell based reporter assay
Outline: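 HEK TLR4 reporter cells exposed to compound across a concentration range, then stimulated with LPS. Read-out is optical density at 650 nm. Complete suppression was defined as the OD650 of cells given racemic reference inhibitor at 15 μM. IC50 values were derived from the concentration-response data.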

[3] = Stability of compound in phosphate buffered saline containing 5% DMSO at 0.01 mg/ml at pH 7.4 by HPLC analysis; assay type: physicochemical; conditions: buffer
Outline: (§1)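 Incubation at 37 °C in phosphate buffered saline, pH 7.4, containing 5% DMSO. Aqueous stability was followed over time.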

[4] = Stability of compound in phosphate buffered saline containing 5% DMSO assessed as compound remaining at 0.01 mg/ml at pH 7.4 measured after 1 day by HPLC analysis; assay type: physicochemical; conditions: read-out: Stability; outline: as §1
[5] = biological target: T2, Oxygen-insensitive NAD(P)H nitroreductase (Escherichia coli K-12, UniProt P38489); experiment: Prodrug conversion in PBS containing 5% DMSO assessed as Escherichia coli nitroreductase-mediated activation by measuring increased consumption of prodrug at 0.01 mg/ml at pH 7.4 in presence of […] by HPLC analysis; conditions: isolated protein
T2 sequence (P38489 whole entry): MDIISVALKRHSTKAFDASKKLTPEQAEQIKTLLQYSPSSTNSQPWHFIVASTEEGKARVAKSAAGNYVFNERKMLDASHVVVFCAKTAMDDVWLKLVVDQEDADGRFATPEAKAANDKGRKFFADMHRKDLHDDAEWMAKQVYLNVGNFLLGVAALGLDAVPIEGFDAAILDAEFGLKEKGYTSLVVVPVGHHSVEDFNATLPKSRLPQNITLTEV
Outline: (§2)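 Nitroreductase from E. coli (2 units/mL) with NADPH (1 mg/mL) in PBS, pH 7.4, containing 5% DMSO. The reaction was monitored by HPLC.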

[6] = biological target: T2, Oxygen-insensitive NAD(P)H nitroreductase; experiment: Prodrug conversion in PBS containing 5% DMSO assessed as Escherichia coli nitroreductase-mediated activation by measuring release of ethyl (6R)-6-[(2-chloro-4-fluorophenyl)sulfamoyl]cyclohexene-1-carboxylate parent drug at 0.01 mg/ml at pH 7.4 in presence of […] by HPLC analysis; conditions: isolated protein; outline: as §2
[7] = biological target: T2, Oxygen-insensitive NAD(P)H nitroreductase; experiment: Prodrug conversion in PBS containing 5% DMSO assessed as Escherichia coli nitroreductase-mediated activation by measuring reduced amine intermediate metabolite formation at 0.01 mg/ml at pH 7.4 in presence of […] by HPLC analysis; assay type: ADME; conditions: isolated protein; outline: as §2

| Structure (SMILES) | IC50 (Toll-like receptor 4 [1]) | inhibition (Toll-like receptor 4 [2]) | Stability [3] | remaining at 24 h, 0.01 mg/ml [4] | Drug metabolism [5] | Drug metabolism [6] | Drug metabolism [7] |
| --- | --- | --- | --- | --- | --- | --- | --- |
| CCOC(=O)C1=CCCCC1S(=O)(=O)Nc1ccc(F)cc1Cl (racemic) | 40 nM | 100% | – | – | – | – | – |
| CCOC(=O)C1=CCCCC1S(=O)(=O)N(Cc1ccc([N+](=O)[O-])cc1)c1ccc(F)cc1Cl (racemic) | – | – | Stable | – | Metabolite_Detected | Metabolite_Detected | Metabolite_Detected |
| CCOC(=O)C1=CCCCC1S(=O)(=O)N(C(=O)OCc1ccc([N+](=O)[O-])cc1)c1ccc(F)cc1Cl (racemic) | – | – | Unstable | 85% | Metabolite_Detected | Metabolite_Detected | Metabolite_Notdetected |

The remaining lines, values ahead:

| IC50 (Toll-like receptor 4 [1]) | inhibition (Toll-like receptor 4 [2]) | Stability [3] | remaining at 24 h, 0.01 mg/ml [4] | Drug metabolism [5] | Drug metabolism [6] | Drug metabolism [7] | Structure (SMILES) |
| --- | --- | --- | --- | --- | --- | --- | --- |
| – | – | Unstable | 25% | – | – | – | C#CCOC(=O)N(c1ccc(F)cc1Cl)S(=O)(=O)C1CCCC=C1C(=O)OCC (racemic) |
| – | – | Stable | – | – | – | – | C#CCN(c1ccc(F)cc1Cl)S(=O)(=O)C1CCCC=C1C(=O)OCC (racemic) |
